mABHD4 FP: ABHD4 (mouse) inhibition, primary FP screen | purified mABHD4, FP-Rh probe fluorescence polarization | inhibition, % at 8.92 µM | 370,000 tested, 0.54% active | AID 720543;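 active = inhibition exceeding the mean over every tested compound plus 3 SD, cut at about 30% in these data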;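 note: 0% = plate median of compound wells and 100% = S159A mutant with DMSO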
Target sequence (Q8VD66 whole entry, looked up): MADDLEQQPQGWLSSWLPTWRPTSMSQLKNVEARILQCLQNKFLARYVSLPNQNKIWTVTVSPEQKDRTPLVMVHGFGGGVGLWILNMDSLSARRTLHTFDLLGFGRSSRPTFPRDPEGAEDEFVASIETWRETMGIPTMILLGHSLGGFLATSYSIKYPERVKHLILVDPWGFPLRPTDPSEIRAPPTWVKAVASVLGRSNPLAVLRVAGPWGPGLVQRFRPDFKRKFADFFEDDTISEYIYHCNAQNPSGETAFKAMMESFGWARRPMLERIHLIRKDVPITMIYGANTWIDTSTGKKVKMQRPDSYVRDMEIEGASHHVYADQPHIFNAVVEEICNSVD
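Material: mouse ABHD4 enzyme, wild type; Benchmarks: S159A mutant high control, sample median low control; Buffer or medium: HEPES pH 7.0, NaCl, Pluronic buffer; Signal: fluorescence polarization; Read-out: percent inhibition of probe binding, normalized to plate controls; Timing: pre-incubation 45 min, probe exposure 60 min, at 25 °C; Dosing: 8.92 µM, single dose.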
PRMT1 inh: blocks human protein arginine methyltransferase 1 | Q99873 | recombinant PRMT1, activity-based probe fluorescence polarization | inhibition, % at 2.79 µM | 370,000 tested, 1.3% active;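 active = inhibition above about 21% made by adding two undisclosed values, limit read from the data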
Target sequence (Q99873 whole entry, looked up): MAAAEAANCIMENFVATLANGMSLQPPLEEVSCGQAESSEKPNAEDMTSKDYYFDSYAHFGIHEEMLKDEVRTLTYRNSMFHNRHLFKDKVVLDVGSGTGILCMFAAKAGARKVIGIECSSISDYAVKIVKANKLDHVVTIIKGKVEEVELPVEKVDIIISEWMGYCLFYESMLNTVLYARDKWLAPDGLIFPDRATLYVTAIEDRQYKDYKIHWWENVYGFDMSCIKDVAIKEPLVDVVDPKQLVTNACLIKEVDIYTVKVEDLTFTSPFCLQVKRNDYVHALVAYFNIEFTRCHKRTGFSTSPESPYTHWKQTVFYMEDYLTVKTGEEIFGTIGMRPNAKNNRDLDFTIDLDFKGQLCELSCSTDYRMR
SIAE inh: human SIAE inhibition, primary screen; AID 1053197; 370,000 tested, 0.69% active; inhibition, % at 9.66 µM; Q9HAT2; SIAE FP-Rh probe binding, fluorescence polarization;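 active = inhibition above a cutoff: mean of compounds within the control limits plus 3 SD of those, cut at about 17% in these data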;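 note: 0% = plate median of compound wells and 100% = probe without SIAE protein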
TCR CD3 inh: inhibitors of human TCR-CD3 interaction; TAMRA-labeled TCR probe fluorescence, biochemical; inhibition, % at 9.4 µM; 360,000 tested, 0.37% active; AID 651800; in the data active = inhibition above about 19%;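 note: recombinant mutant TCR 2C K166C tagged with TAMRA read by polarization; 0% = receptor in buffer alone and 100% = receptor with positive control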
HTRA1 inh: inhibitors of human serine peptidase HTRA1; Q92743; recombinant HTRA1, FP-rhodamine activity-based probe, fluorescence polarization; inhibition, % at 5.96 µM; 340,000 tested, 0.5% active; in the data active = inhibition above about 36%;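 note: 0% = enzyme with DMSO and 100% = wells lacking enzyme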
PRMT1 confirm: PRMT1 (human) inhibition, FP confirmation; inhibition, % at 2.79 µM; shares compounds with PRMT1 inh; 3,300 tested, 42% active; AID 687036; recombinant His-PRMT1, activity-based probe fluorescence polarization;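 active = mean inhibition across replicates above the hit cutoff derived for the earlier primary screen, cut at about 22% in these data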
ABHD4 confirm: confirmation of mouse ABHD4 inhibitors; shares compounds with mABHD4 FP; inhibition, % at 8.92 µM; AID 720658; purified mABHD4, FP-Rh probe fluorescence polarization; 1,800 tested, 55% active;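 active = mean inhibition across replicates above the hit cutoff set in the primary screen, cut at about 30% in these data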;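 note: 0% = wild-type ABHD4 with DMSO and 100% = catalytically dead S159A mutant with DMSO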
* marks the source's active call; other numbers are inactive results; nt = no result shown. A selection: hits, their analogues and other compounds. The true share with any hit is near 2.6%.

SMILES | mABHD4 FP | PRMT1 inh | SIAE inh | TCR CD3 inh | HTRA1 inh | PRMT1 confirm | ABHD4 confirm
Cn1cccc1C=NNC(=O)c1cc(-c2ccc(Cl)cc2)n[nH]1 | -7 | 25* | -7 | nt | nt | -7 | nt
O=C(C=Cc1ccco1)c1ccco1 | 32* | 43* | 3 | 1 | 9 | 11 | 12
CC(=O)Nc1ccc(Sc2ncnc3scc(-c4ccccc4)c23)cc1 | -9 | 35* | 0 | 4 | -15 | 37* | nt
CC(C)CNC(=O)OCc1cn(Cc2cccc(Cl)c2)nn1 | -3 | -7 | 3 | nt | nt | nt | nt
CC1COCC(C)N1S(=O)(=O)c1ccc2c(c1)CCN2C(=O)C1CCC1 (stereo not given) | 1 | -2 | 4 | nt | nt | nt | nt
O=C(Cn1nnc(-c2ccccc2F)n1)Nc1ccc(Cl)cc1 | -2 | 1 | 1 | nt | nt | nt | nt
COC(=O)c1cc2c(c3c4cc(OC)ccc4n(C(=O)c4ccccc4)c13)C(=O)N(C1CCCCC1)C2 | 18 | 6 | 2 | -1 | nt | nt | nt
O=C1OC(/C(=C\Nc2cc(Cl)ccc2O)[N+](=O)[O-])c2ccccc21 (stereo not given) | 42* | 29* | 4 | -1 | 5 | 0 | 8
Cc1ccc(S(=O)(=O)/N=C2/NC(=O)/C(=C\c3ccco3)S2)cc1 | 32* | 28* | -13 | 15 | -11 | 6 | -20
S=c1[nH]nc(-c2ccc(Cl)cc2)n1/N=C/C=C/c1ccco1 | 31* | 31* | 10 | 0 | nt | 5 | -2
NC(=S)N/N=C/c1ccccc1O | 2 | 3 | 4 | -2 | -3 | nt | nt
O=C(/C=C/c1ccc(-c2ccccc2[N+](=O)[O-])o1)c1ccccc1 | 32* | 28* | 12 | -3 | -24 | -2 | 11
CC(C)=CCC/C(C)=C/CNCC(=O)N1c2ccccc2[C@]2(C)C[C@@H]3C(=O)N(C/C=C(\C)CCC=C(C)C)CC(=O)N3[C@H]12 | 7 | 2 | 6 | nt | nt | nt | nt
O[C@H](COc1cccc(Br)c1)CN1CCC(C(O)(c2ccccc2)c2ccccc2)CC1 | 14 | -1 | -2 | nt | nt | nt | nt
CCCSC1=N/C(=C\C=C\c2ccco2)C(=O)S1 | 36* | 48* | 11 | 15 | 30 | 12 | 4
O=c1ccc2cc(O)c(O)cc2o1 | 50* | 32* | 6 | 15 | 3 | 3 | 2
CC(C)(C)c1ccc(C#C[C@@H]2C=C[C@@H](O)[C@@H](COC(=O)NCc3ccccc3)O2)cc1 | -23 | 2 | -1 | 5 | nt | nt | nt
COC(=O)[C@]12C[C@H](CC(=O)N3CCC(c4ccccc4)CC3)C(=O)N(Cc3ccco3)C1=C[C@H](C1CCCC1)O[C@@H]2C | 1 | 1 | 12 | nt | nt | nt | nt
N#CC1=C(N)n2c(s/c(=C\c3ccco3)c2=O)=C(C#N)C1c1ccco1 (stereo not given) | 32* | 41* | 6 | 7 | 20 | 17 | -20
CCOc1cc(/C=C2\CCCc3c2nc2ccccc2c3C(=O)O)ccc1OC | 32* | 117* | 17 | 17 | 0 | 0 | 27
COc1cccc(NC(=O)c2sc3nc(N4CCOCC4)c4c(c3c2N)CCCC4)c1 | 3 | 32* | 6 | 0 | -32 | 8 | nt
CC(C)NC(=O)N[C@H]1C[C@@H]2O[C@H](CO)CC[C@@H]2O[C@@H]1CCc1ccc(-c2ccccc2F)cc1 | 2 | 3 | -3 | nt | nt | nt | nt
Cc1ccc(/C=C2\SC(=S)N(C3CCS(=O)(=O)C3)C2=O)cc1 (stereo not given) | -7 | 10 | -4 | -8 | -1 | nt | nt
CCOc1ccc2nc(N3C(=O)C(O)=C(C(=O)c4ccco4)C3c3ccco3)sc2c1 (stereo not given) | 22 | 18 | -2 | -5 | 9 | nt | nt
C=CCN1[C@H](CO)[C@H](c2ccc(Br)cc2)[C@@H]1C#N | -1 | -6 | -2 | nt | nt | nt | nt
SMILES | mABHD4 FP | PRMT1 inh | SIAE inh | TCR CD3 inh | HTRA1 inh | PRMT1 confirm | ABHD4 confirm
CCCCn1c(N)c(N(CCOC)C(=O)C2CCN(C(=O)c3ccc(Cl)cc3)CC2)c(=O)[nH]c1=O | 1 | -10 | -4 | -3 | -2 | nt | nt
CN1c2ccsc2/C(=N/Nc2ccccc2)CS1(=O)=O | 32* | 38* | 5 | -4 | 33 | 1 | 5
COc1cccc(/C=N/Nc2cc(Cl)nc(C)n2)c1O | 2 | 0 | 9 | -8 | 19 | nt | nt
O=C(CSc1nccc(=O)[nH]1)Nc1ccc(Br)c(Cl)c1 | -8 | 0 | -4 | 12 | -5 | nt | nt
Clc1ccc([C@H]2OC[C@@]3(CNC4CCCCC4)CS[C@H](c4ccc(Cl)cc4)N23)cc1 | -3 | 4 | -3 | nt | nt | nt | nt
CC1CCN(c2nc3c(c(=O)[nH]c(=O)n3C)n2Cc2ccccc2)CC1 | 3 | 2 | 5 | -6 | 1 | nt | nt
Cc1[nH]c2ccccc2c1CC(=O)Nc1ccc(Nc2ccccc2)cc1 | 11 | 9 | 15 | -10 | nt | nt | nt
CC(=O)N(C(C)=O)N1C(=O)c2cccc3c(N4CCOCC4)ccc(c23)C1=O | -3 | 28* | -1 | 8 | 1 | 7 | nt
O=C(CN1C(=O)C2CC=CCC2C1=O)Nc1ccc(Br)cc1 (stereo not given) | 0 | 3 | 4 | 4 | -1 | nt | nt
Cc1ccc(C)c(N2CCN(C(=O)c3ccc4nc(-c5ccco5)c(-c5ccco5)nc4c3)CC2)c1 | 42* | 44* | 14 | 17 | 7 | 19 | -1
COc1ccc(C=NNC(=O)c2cc(-c3ccc(C)c(C)c3)n[nH]2)cc1OCc1ccccc1 | -79 | -5 | -83 | nt | nt | nt | nt
O=C(Cn1cnc2c(cnn2-c2ccc(F)cc2)c1=O)NCc1ccco1 | 9 | -2 | -5 | -1 | 3 | nt | nt
O=[N+]([O-])c1c(Nc2ccccc2O)cc(Cl)c2nonc12 | 33* | 60* | 6 | 7 | 29 | 53* | 49*
CCOc1ccc(S(=O)(=O)Nc2cc(SCC(=O)O)c(O)c3ccccc23)cc1 | 43* | 65* | 6 | 0 | 32 | 93* | 45*
Cc1c(C(=O)NCc2ccc3c(c2)OCO3)sc2nc(-c3ccc(F)cc3)cn12 | -5 | 29* | 7 | -5 | -12 | 1 | nt
Cc1ccccc1-c1n[nH]c(=S)n1/N=C/C=C/c1ccco1 | 35* | 29* | 8 | 7 | 16 | 20 | 32*
O=C(NN=Cc1cc(Cl)ccc1[N+](=O)[O-])c1cccc2ccccc12 | -4 | 6 | 2 | 4 | -2 | nt | nt
O=C(/C=C1\C(=O)Nc2ccccc21)/C=C1\C(=O)Nc2ccccc21 | 41* | 53* | 19* | 6 | 25 | 74* | 24
CC(=O)N1c2ccc(S(=O)(=O)NCCc3ccc(Cl)cc3)cc2CC1C (stereo not given) | -8 | -9 | -7 | 2 | -5 | nt | nt
Cc1[nH]c2ccccc2c1C1=CC(=O)C=CC1=O | 78* | 96* | 13 | 5 | 32 | 93* | 81*
Nc1ncc(N=Nc2cc(C(=O)O)ccc2Cl)s1 | 42* | 26* | -3 | 4 | 5 | 29* | 62*
Cc1cc(N2CCN(C(=O)Oc3ccc(-c4ccccc4)cc3)CC2)c2ccccc2n1 | -2 | 2 | 1 | nt | nt | nt | nt

High-throughput results deposited in PubChem BioAssay by The Scripps Research Institute Molecular Screening Center.
